Reference: ChEMBL document CHEMBL4513216, “Probing the Open Global Health Chemical Diversity Library for Multistage-Active Starting Points for Next-Generation Antimalarials” (ACS Infect Dis, 2020)

Assay: Toxicity liver stage against HepG2, at 10uM
Format: cell-based
Parameters: test concentration 10 uM, cell line HepG2-A16-CD81EGFP
Settings: human, HepG2-A16-CD81EGFP cells; read-out: INHIBITION
In short: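 Uninfected HepG2-A16-CD81EGFP cells, 3 × 10^3 per well, 1536-well, plated on prespotted compound at 10 μM final, parasite-free screening media added to match infected plates; puromycin 10 μM positive, DMSO 0.5% negative; run in parallel with 48 h PbLuc assay at 37 °C, 5% CO2; viability by CellTiter-Glo luminescence, normalized to controls.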

Row | SMILES | cytotoxicity at 10 µM [%]
1 | CNc1cc(N2CCCC2CNCc2csc(C)n2)ncn1 (configuration not stated) | -9.71
2 | CC(C)Nc1ncnc2c1CCN(C(=O)[C@H]1CCCO1)CC2 | -0.685
3 | O=C(CN1CCc2ccccc21)NCc1ccc(Cl)cc1 | 12.4
4 | O=C(NC1CC1)[C@@H]1CCO[C@@H]2CCN(CC3CCC3)C[C@@H]21 | -101
5 | CC(OCC1CC1)C(=O)N1CCCN(c2ncccc2C#N)CC1 (configuration not stated) | -11.6
6 | COc1cccc(S(=O)(=O)NC(=O)c2c(C)noc2C(C)C)c1 | -6.83
7 | Cc1n[nH]cc1CNC1(Cc2ccc(Br)cc2)CCCCC1 | 14.1
8 | Cn1cnnc1C1CCCN(C(=O)Cc2ccc3c(c2)OCCO3)C1 (configuration not stated) | 0.626
9 | Cc1ccc(CN2C[C@@H]3COC[C@]3(COc3ccc(C#N)cn3)C2)o1 | 0.777
10 | COc1ccc(C(=O)Cn2cnnc2[S+](C)[O-])cc1Cl (configuration not stated) | -8.17
11 | CC1CCc2n[nH]c(C(=O)NCCCc3ccccn3)c2C1 (configuration not stated) | -24.3
12 | CN(C)c1nc(CNC(=O)N[C@H](CO)c2ccccc2)cs1 | 11.7
13 | Cc1cc(C(F)(F)F)cc(N2CCC3(CCC(=O)N(CCO)C3)CC2)n1 | 8.09
14 | Cc1ccc(-c2nnc(SCC(=O)O)n2-c2ccccc2)cc1 | -4.9
15 | Cc1cccc(CN2CCc3nnc(CN(C)C)n3CC2)n1 | -1.54
16 | COCCN1CCc2ncnc(OC(C)C)c2CC1 | 8.26
17 | CCOc1cccc(NC(=O)c2cscn2)n1 | -3.59
18 | CC(C)NC(=O)C(c1ccccc1)N1CCn2c(nnc2C2CC2)C1 (configuration not stated) | -3.3
19 | CNC(=O)CN(C(=O)c1ccccc1)[C@H]1C[C@H]2CCOC[C@H]2C1 | -4.36
20 | CC(C)[C@H]1CN(S(C)(=O)=O)C[C@@H]1NC(=O)c1ccnc(N)c1 | 8
21 | CC(C)CS(=O)(=O)N1C[C@@H]2C[C@H](C(=O)N3CCOCC3)[C@H](C1)O2 | -2.71

Row | SMILES | cytotoxicity at 10 µM [%]
22 | Cc1cc(CN2CCN(C(C)c3nc(C4CC4)no3)CC2)no1 (configuration not stated) | 1.35
23 | Cc1cccc(N2CCN(CCC(=O)NCc3cccnc3)CC2)c1 | -9.2
24 | CN(Cc1ccncn1)C(=O)c1cccc(CCC(C)(C)O)c1 | -4.27
25 | O=C(Cc1ccn[nH]1)Nc1cncc(Br)c1O | -3.93
26 | O[C@H]1CC[C@@H](Cc2cc(-c3ccccc3)on2)O[C@@H]1CNCC1CC1 | -6.21
27 | Cc1nc(C)n(C2CCCN(C(=O)c3ccc(N(C)C)nn3)C2)n1 (configuration not stated) | 0.722
28 | Cc1cccc(CN2CCCC(O)(CNCc3ncccc3C)C2=O)c1 (configuration not stated) | -7.4
29 | O=C(NCc1cccnc1)[C@@H]1C[C@H]2[C@H](CCN2c2ncc(F)cn2)O1 | -85.3
30 | N#CCCN(C(=O)CN1CCCC1c1ccccc1Cl)c1ccccc1 (configuration not stated) | 8.22
31 | O=C(CN1CCS(=O)(=O)CC1)NC1CCOc2ccccc21 (configuration not stated) | 5.44
32 | Cc1cc(NC(=O)CNc2cccc(OC(F)F)c2C)n(C)n1 | 9.47
33 | Cc1nc2c(c(NC3CC3)n1)CCN(C(=O)CCc1cccnc1)CC2 | -9.1
34 | CSc1ncc(C(=O)N2CCN(c3ccccc3C)CC2C)cn1 (configuration not stated) | 0.642
35 | Cc1csc2ncnc(N3CCC(Cn4cc(C(C)(C)O)nn4)CC3)c12 | 49.2
36 | CCCNC(=O)c1cc(C(C)C)nc(N2CCCC2)n1 | 8.77
37 | Cc1cc(N(C)CC2COc3ccccc3O2)nc(N)n1 (configuration not stated) | 17.6
38 | COCc1nc(C(=O)N2CCCC2c2noc(C)n2)cs1 (configuration not stated) | -12
39 | COc1c(C2CCCN2C(=O)c2c[nH]c3ncccc23)c(C)nn1C (configuration not stated) | -6.49
40 | O=C(c1ccc[nH]1)N1CCc2cc(S(=O)(=O)N3CCOCC3)ccc2C1 | -3.44
41 | CC(C)Cc1noc(CN2CCN(C(=O)c3ccccc3F)CC2)n1 | -10.8
42 | COC1CCN(C(=O)Cc2csc(-c3ccccc3)n2)CC1 | -6.75

Row | SMILES | cytotoxicity at 10 µM [%]
43 | Cn1ccnc1CN1CCC2(CC1)CCN(c1cncnc1)C2=O | -65
44 | NC(=O)c1ccccc1Oc1cnc(C2CCCN2)cn1 (configuration not stated) | 0.288
45 | CC(=O)NCCC1CCCCN1S(=O)(=O)c1cccc(Cl)c1 (configuration not stated) | -125
46 | CN(Cc1ccsc1)Cc1nc(-c2ccncc2)no1 | 1.93
47 | COc1cc(CNC(=O)COC2CCCCC2)ccc1O | 6.81
48 | COc1cccc(C(=O)NC(CC(=O)O)c2cccs2)c1OC (configuration not stated) | -8.66
49 | Cc1ccc2c(c1)C(=O)CC1(CCN(Cc3ccccc3)CC1)O2 | 2.81
50 | c1cncc(CN2CCC3(CC2)CC(c2cccnc2)CO3)c1 (configuration not stated) | 0.851
51 | O=C(c1cnc(Nc2ccccc2)nc1)N1CCC(O)(CO)CC1 | -0.756
52 | C1CCN(CCOC2CCNC2)CC1 (configuration not stated) | 6.32
53 | CCN1CCCC(c2c(-c3ccccc3)ncn2Cc2cccnc2)C1 (configuration not stated) | -6.75
54 | COc1ccc(-n2ccc(CNCc3ccc(OC)c(O)c3)n2)cc1 | 0.51
55 | O=C(Nc1nccs1)N(CCO)Cc1ccsc1 | 1.4
56 | CC(=O)N1CCC2(CC1)C(=O)N(C)c1ccc(F)cc12 | -116
57 | CC(=O)N1CCC(C(=O)c2cc(C)cnc2N)CC1 | -0.0531
58 | COC(=O)c1cc(C(=O)N2CCc3ccc(F)cc3C2C)ccn1 (configuration not stated) | 10.5
59 | CC(C(=O)NC(C)(C)C)N1CCC(C(=O)Nc2cnccn2)CC1 (configuration not stated) | -1.36
60 | Cc1ccc2c(cnn2CCC(=O)NCc2csc(C)n2)c1 | 1.14
61 | CC(C)(C)n1cc(C(=O)N2CCN(Cc3ccccc3F)CC2)cn1 | 10.6
62 | COCCC(=O)NCC1CCC(C(c2ccccn2)N(C)C)CC1 (configuration not stated) | 11.5
63 | CN(CC(=O)N1CCC(COc2ccccc2)CC1)c1cnccn1 | -10.7

Row | SMILES | cytotoxicity at 10 µM [%]
64 | O=C(c1cc(F)ccc1F)C1CCN(C(=O)c2ccc(=O)[nH]n2)CC1 | 3.42
65 | Cc1ccccc1CN(C)C(=O)c1cc(C2CCCN2C)ccn1 (configuration not stated) | -4.76
66 | COc1ccc(C(=O)NCc2cc(N3CCOCC3)ncn2)o1 | 4.39
67 | O=C(NCc1ccc2c(c1)OCO2)[C@@H]1C=CCN1c1ncccn1 | 0.146
68 | O=C(COCC1CC1)Nc1ncn(CC(=O)N2CCCCCC2)n1 | -11.9
69 | COCCN1CC(O)CN(C(=O)c2cccc(C(F)(F)F)c2)CC1=O (configuration not stated) | -3.84
70 | Cc1cc(NC(=O)NCc2ccccc2OC(F)F)n(C)n1 | 2.29
71 | Cc1nc(CNC(=O)NCC(O)c2cccc(Cl)c2)cs1 (configuration not stated) | -16.1
72 | Cc1cc(-c2nn(C)c(Cl)c2CN2CC[C@H](CO)[C@@H](O)C2)no1 | 2.45
73 | CCN(CC)S(=O)(=O)NC(=O)c1cc(C)n(-c2ccccc2)n1 | -9.68
74 | CCc1ccc(C(=O)N2CCC(c3nncn3CC)CC2)s1 | -15.4
75 | CCS(=O)(=O)c1ncc(CN2CCCC2)n1CCc1ccccc1 | 5.35
76 | CC(C)N1CCC(c2nnc(CN3CCCC3)n2C2CC2)CC1 | -4.57
77 | Cc1cc(N2CCc3cncnc3C2)n2nc(C(F)(F)F)nc2n1 | 6.25
78 | COc1cc(C)nc(N2CCN(C(=O)c3cccc(C#N)c3)CC2)n1 | -3.54
79 | COCC(O)CNC(=O)Nc1ccc(Cl)cc1-n1cccc1 (configuration not stated) | -6.93
80 | CC1(Cc2cccnc2)NCCc2[nH]cnc21 (configuration not stated) | 12.1
81 | CC(=O)N1C[C@H](NC(=O)c2csc(C(C)C)c2)[C@@H](C(C)C)C1 | -18.2
82 | CCOCC1CN(C(=O)c2ccnnc2)Cc2cnn(CC)c21 (configuration not stated) | -77.8
